Reference: ChEMBL document CHEMBL1139245, “Synthesis and antiinflammatory activity of some new 1,3,5-trisubstituted pyrazolines bearing benzene sulfonamide” (Bioorg Med Chem Lett, 2009)

How the values were obtained:
[1] = tested on: Rattus norvegicus; experiment: Antiinflammatory activity in carrageenan-induced Wistar rat paw edema model assessed as increase in paw volume at 20 mg/kg, po measured 5 hrs after carrageenan challenge relative to control; type: functional
Summary of the method: (§1)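 Wistar rats of either sex (150–175 g), fasted 16 h overnight, groups of six; compound dosed orally at 20 mg/kg bw. 30 min later 0.1 ml of 1% carrageenan in normal saline injected into subplantar aponeurosis of left hind paw. Paw volume read by plethysmometer at 0, 3 and 5 h; increase in volume (ml, SEM) and % inhibition versus control.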

[2] = tested on: Rattus norvegicus; experiment: Antiinflammatory activity in carrageenan-induced Wistar rat paw edema model assessed as increase in paw volume at 20 mg/kg, po measured 3 hrs after carrageenan challenge relative to control; type: functional; summary of the method: as §1
[3] = biological target: Prostaglandin G/H synthase 1 (Ovis aries) (UniProt P05979); experiment: Inhibition of recombinant COX1 at 0.05 uM
[4] = tested on: Rattus norvegicus; experiment: Gastrointestinal toxicity in Wistar rat assessed as induction of gastric ulceration at 60 mg/kg, po; type: organism-based, Stomach; parameters: dose 60 mg/kg, route oral; conditions: in vivo
Summary of the method: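 Acute gastric ulcerogenicity in Wistar rats given 60 mg/kg bw orally. Animals sacrificed under deep ether anesthesia 6 h after treatment. Stomachs removed and opened along the greater curvature, then examined for lesions or bleeding.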

[5] = biological target: Prostaglandin G/H synthase 2 (Ovis aries) (UniProt P79208); experiment: Inhibition of recombinant COX2 at 0.05 uM
Prostaglandin G/H synthase 2 (Ovis aries), sequence (P79208 whole entry, looked up): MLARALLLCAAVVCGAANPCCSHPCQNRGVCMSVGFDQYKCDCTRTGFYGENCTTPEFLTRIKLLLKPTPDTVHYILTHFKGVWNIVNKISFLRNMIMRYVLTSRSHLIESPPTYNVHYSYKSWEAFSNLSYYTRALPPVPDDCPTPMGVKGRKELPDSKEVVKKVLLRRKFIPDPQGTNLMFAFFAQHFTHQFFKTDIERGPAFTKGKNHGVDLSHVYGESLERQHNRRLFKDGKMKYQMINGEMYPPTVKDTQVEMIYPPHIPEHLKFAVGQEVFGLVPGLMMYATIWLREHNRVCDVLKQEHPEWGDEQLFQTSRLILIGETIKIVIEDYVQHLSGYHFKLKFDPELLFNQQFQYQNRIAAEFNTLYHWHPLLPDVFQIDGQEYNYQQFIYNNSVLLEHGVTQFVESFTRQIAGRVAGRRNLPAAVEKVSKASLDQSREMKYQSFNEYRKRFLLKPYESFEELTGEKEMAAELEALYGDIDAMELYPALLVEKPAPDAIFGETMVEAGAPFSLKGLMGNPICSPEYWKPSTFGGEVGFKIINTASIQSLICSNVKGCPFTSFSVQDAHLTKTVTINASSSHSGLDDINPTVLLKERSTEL

Prostaglandin G/H synthase 1 (Ovis aries), sequence (P05979 whole entry, looked up): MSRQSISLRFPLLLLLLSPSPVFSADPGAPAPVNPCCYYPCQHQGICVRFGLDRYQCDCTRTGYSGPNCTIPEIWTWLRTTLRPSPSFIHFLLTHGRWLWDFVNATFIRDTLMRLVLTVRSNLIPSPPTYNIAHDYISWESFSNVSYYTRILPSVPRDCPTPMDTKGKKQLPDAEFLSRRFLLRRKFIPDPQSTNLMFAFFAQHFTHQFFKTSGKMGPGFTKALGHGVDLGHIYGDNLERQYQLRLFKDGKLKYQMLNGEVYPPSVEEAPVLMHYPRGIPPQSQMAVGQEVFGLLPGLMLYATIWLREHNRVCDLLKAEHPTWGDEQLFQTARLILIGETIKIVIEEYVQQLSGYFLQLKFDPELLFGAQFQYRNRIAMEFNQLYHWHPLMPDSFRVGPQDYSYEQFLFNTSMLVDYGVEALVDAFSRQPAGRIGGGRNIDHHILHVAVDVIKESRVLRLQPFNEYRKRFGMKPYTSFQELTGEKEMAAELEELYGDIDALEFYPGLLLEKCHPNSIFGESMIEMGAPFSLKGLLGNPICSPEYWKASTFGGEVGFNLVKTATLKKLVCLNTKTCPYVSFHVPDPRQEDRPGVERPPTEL

Row | inhibition [3] [%] | inhibition [5] [%] | SMILES | Activity [1] [%] | Activity [2] [%] | Activity [4]
1 | – | – | COc1ccc(C2=NN(c3ccc(S(N)(=O)=O)cc3)C(c3ccccc3Cl)C2)c(O)c1 (stereo unspecified) | 35.3 | 60 | –
2 | – | – | COc1ccc(C2CC(c3ccccc3O)=NN2c2ccc(S(N)(=O)=O)cc2)cc1OC (stereo unspecified) | 10.6 | 52 | –
3 | – | – | Cc1ccc(-c2cc(C(F)(F)F)nn2-c2ccc(S(N)(=O)=O)cc2)cc1 [CELECOXIB] | 40 | – | –
4 | – | – | COc1ccc(C2=NN(c3ccc(S(N)(=O)=O)cc3)C(c3ccc(OC)c(OC)c3)C2)c(O)c1 (stereo unspecified) | 13 | 9 | –
5 | – | – | COc1ccc(C2=NN(c3ccc(S(N)(=O)=O)cc3)C(c3ccc(Cl)cc3)C2)c(O)c1 (stereo unspecified) | 46.3 | 28.6 | –
6 | – | – | Cc1cc(=O)oc2c(C3=NN(c4ccc(S(N)(=O)=O)cc4)C(c4cccc(O)c4)C3)c(O)ccc12 (stereo unspecified) | 30.6 | 20 | –
7 | – | – | COc1ccc(C2=NN(c3ccc(S(N)(=O)=O)cc3)C(c3cc(OC)c(OC)c(OC)c3)C2)c(O)c1 (stereo unspecified) | 0 | 0 | –
8 | – | – | COc1ccc(C2=NN(c3ccc(S(N)(=O)=O)cc3)C(c3cccc(O)c3)C2)c(O)c1 (stereo unspecified) | 8.3 | 33.3 | –
9 | 58.8 | 42.9 | COc1ccc(C2=NN(c3ccc(S(N)(=O)=O)cc3)C(c3cccc([N+](=O)[O-])c3)C2)c(OC)c1 (stereo unspecified) | 57.6 | 68.8 | Non-toxic
10 | 60.9 | 50 | COc1ccc(C2=NN(c3ccc(S(N)(=O)=O)cc3)C(c3ccc(N(C)C)cc3)C2)c(OC)c1 (stereo unspecified) | 79.6 | 79.6 | Non-toxic
11 | – | – | COc1ccc(C2=NN(c3ccc(S(N)(=O)=O)cc3)C(c3cccc(O)c3)C2)c(OC)c1 (stereo unspecified) | 5.3 | 26.6 | –
12 | – | – | COc1ccc(C2CC(c3ccc(OC)cc3OC)=NN2c2ccc(S(N)(=O)=O)cc2)cc1 (stereo unspecified) | 10.6 | 49.3 | –
13 | – | – | COc1ccc(C2=NN(c3ccc(S(N)(=O)=O)cc3)C(c3ccccc3Cl)C2)c(OC)c1 (stereo unspecified) | 46.3 | 26.3 | –
14 | 73.2 | 85.7 | COc1ccc(C2=NN(c3ccc(S(N)(=O)=O)cc3)C(c3ccccc3)C2)c(OC)c1 (stereo unspecified) | 66.5 | 70 | Non-toxic
15 | – | – | COc1ccc(C2=NN(c3ccc(S(N)(=O)=O)cc3)C(c3ccc(Cl)cc3)C2)c(OC)c1 (stereo unspecified) | 6.6 | 25 | –
16 | – | – | COc1ccc(C2CC(c3ccc(OC)cc3O)=NN2c2ccc(S(N)(=O)=O)cc2)cc1 (stereo unspecified) | 37.3 | 27 | –
17 | – | – | COc1ccc(C2=NN(c3ccc(S(N)(=O)=O)cc3)C(c3ccccc3)C2)c(O)c1 (stereo unspecified) | 0 | 0 | –
18 | 30 | 38.6 | COc1ccc(C2=NN(c3ccc(S(N)(=O)=O)cc3)C(c3cc(OC)c(OC)c(OC)c3)C2)c(OC)c1 (stereo unspecified) | 76.6 | 83.3 | Non-toxic
19 | – | – | COc1ccc(C2CC(c3ccccc3O)=NN2c2ccc(S(N)(=O)=O)cc2)cc1 (stereo unspecified) | 41.3 | 50 | –
20 | – | – | COc1ccc(C2CC(c3c(O)ccc4c(C)cc(=O)oc34)=NN2c2ccc(S(N)(=O)=O)cc2)cc1 (stereo unspecified) | 10.6 | 20 | –
